Experimental data of several laboratories.
Each line is one published result; the experiments were not run side by side.
Target: Estrogen receptor (ESR1, Homo sapiens, UniProt P03372)
Sequence (P03372 1-595, as in one of the studies): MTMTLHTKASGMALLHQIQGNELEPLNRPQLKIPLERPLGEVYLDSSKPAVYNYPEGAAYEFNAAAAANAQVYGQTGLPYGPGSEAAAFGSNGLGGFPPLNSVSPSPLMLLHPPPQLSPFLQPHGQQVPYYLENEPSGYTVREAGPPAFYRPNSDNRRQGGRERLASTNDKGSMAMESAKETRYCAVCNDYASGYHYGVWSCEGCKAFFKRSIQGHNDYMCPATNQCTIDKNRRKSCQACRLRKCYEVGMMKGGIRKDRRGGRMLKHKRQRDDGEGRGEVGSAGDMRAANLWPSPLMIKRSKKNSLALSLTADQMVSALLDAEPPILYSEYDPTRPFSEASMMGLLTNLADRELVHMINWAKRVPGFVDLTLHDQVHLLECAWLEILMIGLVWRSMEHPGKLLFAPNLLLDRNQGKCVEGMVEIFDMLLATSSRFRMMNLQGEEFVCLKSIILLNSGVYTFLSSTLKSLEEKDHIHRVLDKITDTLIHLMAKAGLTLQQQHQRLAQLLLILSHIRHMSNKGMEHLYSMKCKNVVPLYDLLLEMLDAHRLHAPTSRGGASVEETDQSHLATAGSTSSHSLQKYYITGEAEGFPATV

For `Clc1cccc(-c2cccc(Cl)c2)c1`, the Emax was under 20% (reporter gene, agonist, luciferase).
With `COCc1c(-c2cc3cc(C)cc(OC)c3s2)c2c(N)ncnn2c1CN1CCNC(=O)C1` the inhibition was 6% (ligand displacement, radioligand; 10 µM).
For `c1ccc(C(NCCNC(c2ccccc2)c2ccccc2)c2ccccc2)cc1`, the inhibition was 63% (cell-free assay; 10 µM).
For `CC(C)N1CCC[C@H]1CNC(=O)c1cn(C2CCCC2)c(=O)c2c1c1ccccc1n2C`, the inhibition was 15% (ligand displacement, radioligand; 10 µM).
For `COc1ccc(S(=O)(=O)N2CCCCC2)cc1C`, the inhibition was under 30% (ligand displacement, radioligand; 10 µM).
`Clc1ccc(-c2cc(Cl)ccc2Cl)cc1` has an Emax of under 20% (reporter gene, agonist, luciferase).
The inhibition of `O=C(Nc1cccnn1)N1CCN([C@@H]2CCOc3cc(C(F)(F)F)ccc32)CC1` is reported as 0% (cell-free assay; 20 µM).
`C[C@H](C(=O)N[C@H]1COc2ccccc2[C@@H]1S(C)(=O)=O)c1ccc(F)cc1` has an inhibition of 7% (cell-free assay; 10 µM).
